Published values gathered from unrelated publications.
Compare with care: the assays were run in different laboratories.
SLC6A2: Sodium-dependent noradrenaline transporter (SLC6A2, Homo sapiens, UniProt P23975)
Oprk1: Kappa-type opioid receptor (Oprk1, Mus musculus, UniProt P33534)
MPO: Myeloperoxidase (MPO, Homo sapiens, UniProt P05164)

The inhibition of CCOC(=O)[C@@]12C[C@@H]1[C@@H](n1cnc3c(NCCCCCc4ccccc4)nc(C#Cc4ccc(Cl)s4)nc31)[C@H](O)[C@@H]2O is reported as 0% (SLC6A2; transporter uptake; inhibitor; radiometric; HEK293; 10 µM).
The inhibition of C#Cc1cc(-c2cc(Nc3nc(N[C@@H](C)c4ccc(F)cn4)ncc3Cl)n[nH]2)ccc1C=O is reported as 7.44% (Interferon-induced, double-stranded RNA-activated protein kinase (EIF2AK2, Homo sapiens, UniProt P19525); enzyme activity; inhibitor; 0.2 µM).
CC(C)[C@H](CN1CCc2ccccc2C1)NC(=O)c1ccc(F)cc1 has an inhibition of 88.7% (Oprk1; ligand displacement; radioligand; 10 µM).
With COc1ccc(Cl)cc1-c1cc(=O)[nH]c(=S)n1CC(N)=O the inhibition was 98.2% (MPO; enzyme activity; inhibitor; fluorescence; 15 µM).
With CC(C)[C@@H](CN1CCc2ccccc2C1)NC(=O)c1cccc(-c2ccccc2)c1 the inhibition was 66% (Oprk1; ligand displacement; radioligand; 10 µM).
With Cc1cc(O)c(-c2ccc([C@@H](C)CN(C)C)cc2)c2c1[nH]c(=O)c1sccc12 the inhibition was 1.12% (Serine/threonine-protein kinase WNK4 (WNK4, Homo sapiens, UniProt Q96J92); enzyme activity; inhibitor; 0.1 µM).
For Cc1cc(F)cc2c(CCC(=O)N[C@@H]3C(=O)NC[C@H]3O)c(-c3ccc(F)cc3)[nH]c12, the inhibition was -4% (Neuronal acetylcholine receptor; alpha3/beta4 (Homo sapiens, UniProt P30926+P32297); cell-free assay; 10 µM).
CCOC(=O)[C@@]12C[C@@H]1[C@@H](n1cnc3c(NCc4cccc(Cl)c4)nc(C#Cc4ccc(Cl)s4)nc31)[C@H](O)[C@@H]2O gave an inhibition of 78% (SLC6A2; ligand displacement; radioligand; 10 µM).
For NC/C(=C\F)COc1cccc(Cn2c(=S)[nH]c(=O)c3[nH]cnc32)c1, the inhibition was 98.6% (MPO; enzyme activity; inhibitor; fluorescence; 0.3704 µM).
The inhibition of OC[C@@]12C[C@@H]1[C@@H](n1cnc3c(NCCCCCCc4ccccc4)nc(I)nc31)[C@H](O)[C@@H]2O is reported as 52% (SLC6A2; ligand displacement; radioligand; 10 µM).
O=c1c(O[C@@H]2O[C@H](CO)[C@H](O)[C@H](O)[C@H]2O)c(-c2ccc(O)c(O)c2)oc2cc(O)cc(O)c12 has an inhibition of 79.1% (srtA (Staphylococcus aureus, UniProt Q2FV99); enzyme activity; inhibitor; FRET; 120 µM).
The inhibition of CC(C)[C@@H](CN1CCc2ccccc2C1)NC(=O)c1c(Cl)cncc1Cl is reported as 70.9% (Oprk1; ligand displacement; radioligand; 10 µM).
With N#CC[C@@]12C[C@@H]1[C@@H](n1cnc3c(Nc4ccccc4)nc(I)nc31)[C@H](O)[C@@H]2O the inhibition was 20% (SLC6A2; ligand displacement; radioligand; 10 µM).
CC(C)[C@@H](CN1CCc2ccccc2C1)NC(=O)c1ccc([N+](=O)[O-])s1 gave an inhibition of 68.8% (Oprk1; ligand displacement; radioligand; 10 µM).
For CC(C)OCCn1c(=S)[nH]c(=O)c2[nH]ccc21, the inhibition was 96.2% (MPO; enzyme activity; inhibitor; fluorescence; 0.3704 µM).
CC(C)[C@@H](CN1CCc2ccccc2C1)NC(=O)c1cccc(-c2cccnc2)c1 gave an inhibition of 74.3% (Oprk1; ligand displacement; radioligand; 10 µM).
For CCOC(=O)[C@@]12C[C@@H]1[C@@H](n1cnc3c(Nc4ccccc4)nc(C#Cc4ccc(Cl)s4)nc31)[C@H](O)[C@@H]2O, the inhibition was 78% (SLC6A2; ligand displacement; radioligand; 10 µM).
For CC(C)[C@H](CN1CCc2ccccc2C1)NC(=O)C=Cc1ccccc1, the inhibition was 55.7% (Oprk1; ligand displacement; radioligand; 10 µM).
For CCOC(=O)[C@@]12C[C@@H]1[C@@H](n1cnc3c(NCCCCCc4ccccc4)nc(C#Cc4ccccc4)nc31)[C@H](O)[C@@H]2O, the inhibition was 1% (SLC6A2; transporter uptake; inhibitor; radiometric; HEK293; 10 µM).
